Assay results gathered from unrelated publications.
pEC50: −log10 of the molar value. Converted amounts (≈) assume the structure as drawn.
Organism: Plasmodium falciparum
Read-out: parasite growth

Compound	technique	strain	concentration	time	notes	endpoint	result
Cc1ccc(-c2ccccc2C(=O)Nc2c(C)cccc2C(=O)O)cc1	SYBR Green	NF54	10 µM	96 h	blood stage	inhibition	8.4%
CCn1cc(C(=O)O)c(=O)c2cc(F)c(N3CCC(C)CC3)cc21	–	3D7	–	72 h	blood stage	pEC50	< 5.00
O=C(Nc1ccc(F)cc1C(=O)O)c1ccc(-c2ccccc2)cc1	SYBR Green	NF54	10 µM	96 h	blood stage	inhibition	12.7%
CN1CCN(S(=O)(=O)c2ccc(-c3ccc4c(Nc5ccnnc5)ccnc4c3)cc2)CC1	–	D6	–	–	drug-resistant strain, blood stage	pEC50	5.68
CCN(CC)CCCC(C)Nc1ccnc2cc(Cl)ccc12 (stereo not shown)	–	D6	–	72 h	blood stage	IC50	0.016 µg/mL (≈ 0.05 µM)
CCCC1CCN(c2cc3c(cc2F)c(=O)c(C(=O)OCC)cn3CC)CC1	–	3D7	–	72 h	blood stage	pEC50	7.52
O=C(Nc1cc(F)ccc1C(=O)O)c1ccc(-c2ccccc2)cc1	–	NF54	2 µM	48 h	gametocyte	inhibition	13.8%
O=C(c1ccc(Nc2nccc(-c3ccc4ccccc4c3)n2)cc1)N1CCC(N2CCCC2)CC1	SYBR Green	3D7	1 µM	–	blood stage	inhibition	> 75%
CN1CCN(c2ncc(-c3ccc4c(Nc5cnccn5)ccnc4c3)cn2)CC1	–	D6	–	–	drug-resistant strain, blood stage	pEC50	7.59
CCn1cc(-c2ccnn2C)c(=O)c2cc(F)c(N3CCC(C)CC3)cc21	–	3D7	–	72 h	blood stage	pEC50	< 5.00
CN1CCN(c2nccc(Nc3ccc4c(Nc5cnccn5)ccnc4c3)n2)CC1	–	D6	–	–	drug-resistant strain, blood stage	pEC50	6.74
CCn1cc(-c2nc(C)no2)c(=O)c2cc(F)c(N3CCC(Cc4ccccc4)CC3)cc21	–	3D7	–	72 h	blood stage	pEC50	8.05
CN1CCN(S(=O)(=O)c2ccc(-c3ccc4c(Nc5ccc6[nH]nnc6c5)ccnc4c3)cc2)CC1	–	D6	–	–	drug-resistant strain, blood stage	pEC50	7.57
CCn1cc(-c2nc(C)no2)c(=O)c2cc(F)c(N3CCC(C)CC3)cc21	–	3D7	–	–	blood stage	pEC50	8.12
Cc1ccc(Nc2ccnc3cc(-c4ccc(S(=O)(=O)N5CCN(C)CC5)cc4)ccc23)cc1Cl	–	D6	–	–	drug-resistant strain, blood stage	pEC50	7.19
O=C(Nc1c(F)cccc1C(=O)O)c1ccc(-c2ccccc2)cc1	–	NF54	2 µM	48 h	gametocyte	inhibition	38.8%
